# Laboratory results reported in ChEMBL document CHEMBL3526062, “Role of human UDP-glucuronosyltransferases in the biotransformation of the triazoloacridinone and imidazoacridinone antitumor agents C-1305 and C-1311: highly selective substrates for UGT1A10” (Drug Metab Dispos, 2012).
# Tests used:
# Assay type in all cases: ADME
# [1] = test system: CCN(CC)CCNc1ccc2ncn3c4ccc(O)cc4c(=O)c1c23; experiment: (§1) Activity of human recombinant UGT1A10 V92A mutant expressed in baculovirus-infected Sf9 cells assessed as enzyme-mediated glucuronidation after 60 mins by Michaelis-Menten equation in presence of 3 mM UDP-GlcUA
# Procedure, shortened: (§2)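 Membrane fractions (5 μg) holding wild-type or point-mutant UGT1A10 incubated with increasing substrate concentrations and 3 mM UDP-GlcUA, 60 min, 37°C; products by HPLC. Kinetic constants from curve fits of three determinations; Km in μM, Vmax in nmol/mg protein/min.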
# [2] = test system: CN(C)CCCNc1ccc2nnn3c4ccc(O)cc4c(=O)c1c23; experiment: as §1; procedure, shortened: as §2
# [3] = test system: CCN(CC)CCNc1ccc2ncn3c4ccc(O)cc4c(=O)c1c23; experiment: (§3) Activity of human recombinant UGT1A10 D396A mutant expressed in baculovirus-infected Sf9 cells assessed as enzyme-mediated glucuronidation after 60 mins by Michaelis-Menten equation in presence of 3 mM UDP-GlcUA; procedure, shortened: as §2
# [4] = test system: CN(C)CCCNc1ccc2nnn3c4ccc(O)cc4c(=O)c1c23; experiment: as §3; procedure, shortened: as §2
# [5] = substrate: CCN(CC)CCNc1ccc2ncn3c4ccc(O)cc4c(=O)c1c23; experiment: (§4) Activity of human recombinant UGT1A10 expressed in baculovirus-infected Sf9 cells assessed as enzyme-mediated glucuronidation after 60 mins by Michaelis-Menten equation in presence of 3 mM UDP-GlcUA
# Procedure, shortened: (§5)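 Recombinant UGT membrane protein (5 μg; His-tagged UGT1A levels normalized by anti-His Western blot) or single-donor microsomes (20 μg) incubated with substrate 5–1000 μM and 3 mM UDP-GlcUA in […] pH 7.4, 5 mM MgCl2, 5 mM saccharolactone, 2% DMSO, 60 min, 37°C. Ethanol stop, centrifuged, HPLC-UV. Initial velocities fitted to Michaelis-Menten, Hill or substrate-inhibition models; three determinations.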
# [6] = substrate: CN(C)CCCNc1ccc2nnn3c4ccc(O)cc4c(=O)c1c23; experiment: as §4; procedure, shortened: as §5
# [7] = substrate: CN(C)CCCNc1ccc2nnn3c4ccc(O)cc4c(=O)c1c23; experiment: Activity of human recombinant UGT1A7 expressed in baculovirus-infected Sf9 cells assessed as enzyme-mediated glucuronidation after 60 mins by Michaelis-Menten equation in presence of 3 mM UDP-GlcUA
# [8] = substrate: CCN(CC)CCNc1ccc2ncn3c4ccc(O)cc4c(=O)c1c23; experiment: (§6) Activity of human recombinant UGT1A1 expressed in baculovirus-infected Sf9 cells assessed as enzyme-mediated glucuronidation after 60 mins by Michaelis-Menten equation in presence of 3 mM UDP-GlcUA; procedure, shortened: as §5
# [9] = substrate: CN(C)CCCNc1ccc2nnn3c4ccc(O)cc4c(=O)c1c23; experiment: as §6; procedure, shortened: as §5
# [10] = substrate: CCN(CC)CCNc1ccc2ncn3c4ccc(O)cc4c(=O)c1c23; experiment: (§7) Activity of human recombinant UGT1A9 expressed in baculovirus-infected Sf9 cells assessed as enzyme-mediated glucuronidation after 60 mins by Michaelis-Menten equation in presence of 3 mM UDP-GlcUA; procedure, shortened: as §5
# [11] = substrate: CN(C)CCCNc1ccc2nnn3c4ccc(O)cc4c(=O)c1c23; experiment: as §7; procedure, shortened: as §5
molecule,measurement,setting,value
UDP-glucuronosyltransferase 1A10 (Homo sapiens; V92A),Km,[1],40.7 µM
same,Vmax,[1],0.00025 µmol/min
same,Km,[2],64.7 µM
same,Vmax,[2],0.00073 µmol/min
UDP-glucuronosyltransferase 1A10 (Homo sapiens; D396A),Km,[3],75.4 µM
same,Vmax,[3],0.00078 µmol/min
same,Km,[4],47.6 µM
same,Vmax,[4],0.00199 µmol/min
UDP-glucuronosyltransferase 1A10 (Homo sapiens) (protein) MARAGWTSPVPLCVCLLLTCGFAEAGKLLVVPMDGSHWFTMQSVVEKLILRGHEVVVVMPEVSWQLERSLNCTVKTYSTSYTLEDQNREFMVFAHAQWKAQAQSIFSLLMSSSSGFLDLFFSHCRSLFNDRKLVEYLKESSFDAVFLDPFDTCGLIVAKYFSLPSVVFTRGIFCHHLEEGAQCPAPLSYVPNDLLGFSDAMTFKERVWNHIVHLEDHLFCQYLFRNALEIASEILQTPVTAYDLYSHTSIWLLRTDFVLDYPKPVMPNMIFIGGINCHQGKPLPMEFEAYINASGEHGIVVFSLGSMVSEIPEKKAMAIADALGKIPQTVLWRYTGTRPSNLANNTILVKWLPQNDLLGHPMTRAFITHAGSHGVYESICNGVPMVMMPLFGDQMDNAKRMETKGAGVTLNVLEMTSEDLENALKAVINDKSYKENIMRLSSLHKDRPVEPLDLAVFWVEFVMRHKGAPHLRPAAHDLTWYQYHSLDVIGFLLAVVLTVAFITFKCCAYGYRKCLGKKGRVKKAHKSKTH,Km,[5],70.6 µM
same,Vmax,[5],0.000624 µmol/min
same,Km,[6],94.1 µM
same,Vmax,[6],0.00256 µmol/min
UDP-glucuronosyltransferase 1A7 (Homo sapiens) (protein) MARAGWTGLLPLYVCLLLTCGFAKAGKLLVVPMDGSHWFTMQSVVEKLILRGHEVVVVMPEVSWQLGRSLNCTVKTYSTSYTLEDQDREFMVFADARWTAPLRSAFSLLTSSSNGIFDLFFSNCRSLFNDRKLVEYLKESCFDAVFLDPFDACGLIVAKYFSLPSVVFARGIFCHYLEEGAQCPAPLSYVPRLLLGFSDAMTFKERVWNHIMHLEEHLFCPYFFKNVLEIASEILQTPVTAYDLYSHTSIWLLRTDFVLEYPKPVMPNMIFIGGINCHQGKPVPMEFEAYINASGEHGIVVFSLGSMVSEIPEKKAMAIADALGKIPQTVLWRYTGTRPSNLANNTILVKWLPQNDLLGHPMTRAFITHAGSHGVYESICNGVPMVMMPLFGDQMDNAKRMETKGAGVTLNVLEMTSEDLENALKAVINDKSYKENIMRLSSLHKDRPVEPLDLAVFWVEFVMRHKGAPHLRPAAHDLTWYQYHSLDVIGFLLAVVLTVAFITFKCCAYGYRKCLGKKGRVKKAHKSKTH,Km,[7],29.3 µM
same,Vmax,[7],0.000306 µmol/min
UDP-glucuronosyltransferase 1A1 (Homo sapiens) (protein) MAVESQGGRPLVLGLLLCVLGPVVSHAGKILLIPVDGSHWLSMLGAIQQLQQRGHEIVVLAPDASLYIRDGAFYTLKTYPVPFQREDVKESFVSLGHNVFENDSFLQRVIKTYKKIKKDSAMLLSGCSHLLHNKELMASLAESSFDVMLTDPFLPCSPIVAQYLSLPTVFFLHALPCSLEFEATQCPNPFSYVPRPLSSHSDHMTFLQRVKNMLIAFSQNFLCDVVYSPYATLASEFLQREVTVQDLLSSASVWLFRSDFVKDYPRPIMPNMVFVGGINCLHQNPLSQEFEAYINASGEHGIVVFSLGSMVSEIPEKKAMAIADALGKIPQTVLWRYTGTRPSNLANNTILVKWLPQNDLLGHPMTRAFITHAGSHGVYESICNGVPMVMMPLFGDQMDNAKRMETKGAGVTLNVLEMTSEDLENALKAVINDKSYKENIMRLSSLHKDRPVEPLDLAVFWVEFVMRHKGAPHLRPAAHDLTWYQYHSLDVIGFLLAVVLTVAFITFKCCAYGYRKCLGKKGRVKKAHKSKTH,Km,[8],28.9 µM
same,Vmax,[8],0.000115 µmol/min
same,Km,[9],149 µM
same,Vmax,[9],0.000262 µmol/min
UDP-glucuronosyltransferase 1A9 (Homo sapiens) (protein) MACTGWTSPLPLCVCLLLTCGFAEAGKLLVVPMDGSHWFTMRSVVEKLILRGHEVVVVMPEVSWQLGRSLNCTVKTYSTSYTLEDLDREFKAFAHAQWKAQVRSIYSLLMGSYNDIFDLFFSNCRSLFKDKKLVEYLKESSFDAVFLDPFDNCGLIVAKYFSLPSVVFARGILCHYLEEGAQCPAPLSYVPRILLGFSDAMTFKERVRNHIMHLEEHLLCHRFFKNALEIASEILQTPVTEYDLYSHTSIWLLRTDFVLDYPKPVMPNMIFIGGINCHQGKPLPMEFEAYINASGEHGIVVFSLGSMVSEIPEKKAMAIADALGKIPQTVLWRYTGTRPSNLANNTILVKWLPQNDLLGHPMTRAFITHAGSHGVYESICNGVPMVMMPLFGDQMDNAKRMETKGAGVTLNVLEMTSEDLENALKAVINDKSYKENIMRLSSLHKDRPVEPLDLAVFWVEFVMRHKGAPHLRPAAHDLTWYQYHSLDVIGFLLAVVLTVAFITFKCCAYGYRKCLGKKGRVKKAHKSKTH,Km,[10],63.3 µM
same,Vmax,[10],0.000206 µmol/min
same,Km,[11],54.6 µM
same,Vmax,[11],0.000201 µmol/min
